In ChEMBL document CHEMBL4251567 (Eur J Med Chem, 2018):

How the values were obtained:
U-937 [1] = assay: Cytotoxicity against human U937 cells assessed as cell viability at 3 x 10^-3 M after 44 hrs by MTT assay relative to control; assay type: functional; settings: U-937, 44 h, read-out: Activity
U-937 [2] = assay: Cytotoxicity against human U937 cells assessed as cell viability at 80 uM after 44 hrs in presence of PCI-34051 by MTT assay relative to control; assay type: functional; settings: U-937, 44 h, read-out: Activity
U-937 [3] = assay: Cytotoxicity against human U937 cells assessed as cell viability at 5 x 10^-4 M after 44 hrs by MTT assay relative to control; assay type: functional; settings: U-937, 44 h, read-out: Activity
U-937 [4] = assay: Cytotoxicity against human U937 cells assessed as cell viability at 1 x 10^-3 M after 44 hrs by MTT assay relative to control; assay type: functional; settings: U-937, 44 h, read-out: Activity
U-937 [5] = assay: Cytotoxicity against human U937 cells assessed as cell viability at 2.5 x 10^-4 M after 44 hrs by MTT assay relative to control; assay type: functional; settings: U-937, 44 h, read-out: Activity
U-937 [6] = assay: Cytotoxicity against human U937 cells assessed as cell viability at 4 x 10^-3 M after 44 hrs by MTT assay relative to control; assay type: functional; settings: U-937, 44 h, read-out: Activity
U-937 [7] = assay: Cytotoxicity against human U937 cells assessed as cell viability at 80 uM after 44 hrs by MTT assay relative to control; assay type: functional; settings: U-937, 44 h, read-out: Activity
U-937 [8] = assay: Cytotoxicity against human U937 cells assessed as decrease in cell viability after 44 hrs by MTT assay; assay type: functional, cell-based; settings: Homo sapiens, U-937, 44 h
[9] = molecular target: Histone deacetylase 3 (Homo sapiens) (UniProt O15379); assay: Inhibition of HDAC3 in human HeLa-S3 cell lysates assessed as remaining activity at 5 x 10^-6 M preincubated for 15 mins followed by HDAC-Glo substrate addition measured after 30 to 40 mins by […] relative to control
How it was run: (§1)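 Antibody-capture (ELISA-type) assay: HDAC antibody coated in carbonate/bicarbonate buffer pH 9.4, wells blocked with 5% milk in TBST. HeLa-S3 lysate added at 1 mg/mL for HDAC3, 1 h at 4 °C, then washed. Inhibitor in DMSO preincubated 15 min at RT in HDAC-Glo buffer. HDAC-Glo reagent added, luminescence read after 30-40 min. Concentrations are final. Background = no-antibody well; activity given as % of DMSO control.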

[10] = molecular target: Histone deacetylase 3 (Homo sapiens) (UniProt O15379); assay: Inhibition of HDAC3 in human HeLa-S3 cell lysates assessed as remaining activity at 8 x 10^-5 M preincubated for 15 mins followed by HDAC-Glo substrate addition measured after 30 to 40 mins by […] relative to control; how it was run: as §1
[11] = molecular target: Histone deacetylase 1 (Homo sapiens) (UniProt Q13547); assay: Inhibition of HDAC1 in human HeLa-S3 cell lysates assessed as remaining activity at 4 x 10^-5 M preincubated for 15 mins followed by HDAC-Glo substrate addition measured after 30 to 40 mins by […] relative to control
How it was run: (§2)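 HDAC1 was captured from HeLa-S3 lysate (100 μg/mL) onto wells precoated with anti-HDAC1 antibody (10 μg/mL, carbonate buffer pH 9.4) and milk-blocked, 1 h at 4 °C, then washed. Inhibitor in DMSO was added in HDAC-Glo buffer for 15 min at room temperature. HDAC-Glo reagent was added and luminescence read after 30-40 min. Concentrations are final. No-antibody background subtracted; % of DMSO control.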

[12] = molecular target: Histone deacetylase 1 (Homo sapiens) (UniProt Q13547); assay: Inhibition of HDAC1 in human HeLa-S3 cell lysates assessed as remaining activity at 8 x 10^-5 M preincubated for 15 mins followed by HDAC-Glo substrate addition measured after 30 to 40 mins by […] relative to control
[13] = molecular target: Histone deacetylase 1 (Homo sapiens) (UniProt Q13547); assay: Inhibition of HDAC1 in human HeLa-S3 cell lysates assessed as remaining activity at 1 x 10^-5 M preincubated for 15 mins followed by HDAC-Glo substrate addition measured after 30 to 40 mins by fluorimetric method relative to control; how it was run: as §2
[14] = molecular target: Histone deacetylase 1 (Homo sapiens) (UniProt Q13547); assay: Inhibition of HDAC1 in human HeLa-S3 cell lysates assessed as remaining activity at 2 x 10^-5 M preincubated for 15 mins followed by HDAC-Glo substrate addition measured after 30 to 40 mins by […] relative to control; how it was run: as §2
[15] = molecular target: Histone deacetylase 2 (Homo sapiens) (UniProt Q92769); assay: Inhibition of HDAC2 in human HeLa-S3 cell lysates assessed as remaining activity at 8 x 10^-5 M preincubated for 15 mins followed by HDAC-Glo substrate addition measured after 30 to 40 mins by […] relative to control
How it was run: (§3)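 Same antibody-capture format as the other class I isoforms. HeLa-S3 lysate added at 100 μg/mL for HDAC1 and HDAC2, 1 h at 4 °C, then washed. Inhibitor in DMSO preincubated 15 min at RT; HDAC-Glo reagent added and luminescence read after 30-40 min. Concentrations are final. Signal corrected against a well without antibody; activity expressed as % of DMSO control.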

[16] = molecular target: Histone deacetylase 3 (Homo sapiens) (UniProt O15379); assay: Inhibition of HDAC3 in human HeLa-S3 cell lysates assessed as remaining activity at 4 x 10^-5 M preincubated for 15 mins followed by HDAC-Glo substrate addition measured after 30 to 40 mins by […] relative to control; how it was run: as §1
[17] = molecular target: Histone deacetylase 3 (Homo sapiens) (UniProt O15379); assay: Inhibition of HDAC3 in human HeLa-S3 cell lysates assessed as remaining activity at 1 x 10^-5 M preincubated for 15 mins followed by HDAC-Glo substrate addition measured after 30 to 40 mins by […] relative to control; how it was run: as §1
[18] = molecular target: Histone deacetylase 2 (Homo sapiens) (UniProt Q92769); assay: Inhibition of HDAC2 in human HeLa-S3 cell lysates assessed as remaining activity at 5 x 10^-6 M preincubated for 15 mins followed by HDAC-Glo substrate addition measured after 30 to 40 mins by […] relative to control; how it was run: as §3
[19] = molecular target: T1, Protein deacetylase HDAC6 (Homo sapiens) (UniProt Q9UBN7); assay: Inhibition of HDAC6 in human HeLa-S3 cell lysates assessed as remaining activity at 1.25 x 10^-8 M preincubated for 15 mins followed by HDAC-Glo substrate addition measured after 30 to 40 mins by […] relative to control
T1 sequence (whole entry): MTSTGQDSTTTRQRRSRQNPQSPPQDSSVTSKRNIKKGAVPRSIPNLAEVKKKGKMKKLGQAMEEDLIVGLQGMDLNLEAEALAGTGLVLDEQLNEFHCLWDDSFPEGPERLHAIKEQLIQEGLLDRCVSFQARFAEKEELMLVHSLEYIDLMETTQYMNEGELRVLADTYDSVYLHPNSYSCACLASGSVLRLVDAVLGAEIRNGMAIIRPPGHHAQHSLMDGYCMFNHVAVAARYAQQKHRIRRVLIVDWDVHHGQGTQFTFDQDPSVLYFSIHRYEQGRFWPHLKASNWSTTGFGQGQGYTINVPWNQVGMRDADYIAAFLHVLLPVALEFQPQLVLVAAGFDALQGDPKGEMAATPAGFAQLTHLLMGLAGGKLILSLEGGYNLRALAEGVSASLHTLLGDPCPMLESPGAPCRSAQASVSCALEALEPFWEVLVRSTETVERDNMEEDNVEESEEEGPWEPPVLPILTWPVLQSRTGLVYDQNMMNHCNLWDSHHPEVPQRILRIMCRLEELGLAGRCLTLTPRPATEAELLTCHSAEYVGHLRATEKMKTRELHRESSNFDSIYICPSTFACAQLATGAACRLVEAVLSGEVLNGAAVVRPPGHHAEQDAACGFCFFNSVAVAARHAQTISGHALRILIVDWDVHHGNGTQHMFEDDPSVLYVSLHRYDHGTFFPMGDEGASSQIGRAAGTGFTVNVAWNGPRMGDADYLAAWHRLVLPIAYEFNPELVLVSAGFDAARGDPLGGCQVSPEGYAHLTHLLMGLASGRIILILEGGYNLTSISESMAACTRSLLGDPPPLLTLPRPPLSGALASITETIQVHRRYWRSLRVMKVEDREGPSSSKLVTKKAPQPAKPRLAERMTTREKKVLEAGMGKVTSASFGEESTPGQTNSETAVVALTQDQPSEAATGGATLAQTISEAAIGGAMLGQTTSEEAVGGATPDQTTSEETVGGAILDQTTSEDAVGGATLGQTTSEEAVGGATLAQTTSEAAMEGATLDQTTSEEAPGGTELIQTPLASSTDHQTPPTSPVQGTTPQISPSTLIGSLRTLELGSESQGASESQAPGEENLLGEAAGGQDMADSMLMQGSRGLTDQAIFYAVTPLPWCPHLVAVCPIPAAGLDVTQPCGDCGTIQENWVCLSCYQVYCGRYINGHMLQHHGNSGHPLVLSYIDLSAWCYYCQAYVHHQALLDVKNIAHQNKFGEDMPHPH
How it was run: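 HDAC6 captured on an anti-HDAC6 antibody-coated plate (2 μg/mL, pH 9.4 carbonate buffer, milk-blocked). HeLa-S3 lysate loaded at 1 mg/mL, 1 h at 4 °C, then washed. 15 min RT preincubation with inhibitor in DMSO; HDAC-Glo reagent added, luminescence read at 30-40 min. Concentrations are final. Background = no-antibody well; values are % activity versus DMSO control.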

[20] = molecular target: Histone deacetylase 2 (Homo sapiens) (UniProt Q92769); assay: Inhibition of HDAC2 in human HeLa-S3 cell lysates assessed as remaining activity at 2 x 10^-5 M preincubated for 15 mins followed by HDAC-Glo substrate addition measured after 30 to 40 mins by fluorimetric method relative to control; how it was run: as §3
[21] = molecular target: Histone deacetylase 2 (Homo sapiens) (UniProt Q92769); assay: Inhibition of HDAC2 in human HeLa-S3 cell lysates assessed as remaining activity at 4 x 10^-5 M preincubated for 15 mins followed by HDAC-Glo substrate addition measured after 30 to 40 mins by […] relative to control; how it was run: as §3
[22] = molecular target: Histone deacetylase 3 (Homo sapiens) (UniProt O15379); assay: Inhibition of HDAC3 in human HeLa-S3 cell lysates assessed as remaining activity at 2 x 10^-5 M preincubated for 15 mins followed by HDAC-Glo substrate addition measured after 30 to 40 mins by […] relative to control; how it was run: as §1
[23] = molecular target: Histone deacetylase 1 (Homo sapiens) (UniProt Q13547); assay: Inhibition of HDAC1 in human HeLa-S3 cell lysates assessed as remaining activity at 5 x 10^-6 M preincubated for 15 mins followed by HDAC-Glo substrate addition measured after 30 to 40 mins by […] relative to control; how it was run: as §2
U-937 [24] = assay: Cytotoxicity against human U937 cells assessed as cell viability at 1.25 x 10^-3 M after 44 hrs by MTT assay relative to control; assay type: functional; settings: U-937, 44 h, read-out: Activity
U-937 [25] = assay: Cytotoxicity against human U937 cells assessed as cell viability at 2.5 x 10^-3 M after 44 hrs by MTT assay relative to control; assay type: functional; settings: U-937, 44 h, read-out: Activity
U-937 [26] = assay: Cytotoxicity against human U937 cells assessed as cell viability at 200 uM after 44 hrs by MTT assay relative to control; assay type: functional; settings: U-937, 44 h, read-out: Activity
U-937 [27] = assay: Cytotoxicity against human U937 cells assessed as cell viability at 200 uM after 44 hrs in presence of tubastatin by MTT assay relative to control; assay type: functional; settings: U-937, 44 h, read-out: Activity
U-937 [28] = assay: Cytotoxicity against human U937 cells assessed as cell viability at 5 x 10^-3 M after 44 hrs by MTT assay relative to control; assay type: functional; settings: U-937, 44 h, read-out: Activity

Histone deacetylase 2 (Homo sapiens), sequence (Q92769 whole entry, canonical isoform): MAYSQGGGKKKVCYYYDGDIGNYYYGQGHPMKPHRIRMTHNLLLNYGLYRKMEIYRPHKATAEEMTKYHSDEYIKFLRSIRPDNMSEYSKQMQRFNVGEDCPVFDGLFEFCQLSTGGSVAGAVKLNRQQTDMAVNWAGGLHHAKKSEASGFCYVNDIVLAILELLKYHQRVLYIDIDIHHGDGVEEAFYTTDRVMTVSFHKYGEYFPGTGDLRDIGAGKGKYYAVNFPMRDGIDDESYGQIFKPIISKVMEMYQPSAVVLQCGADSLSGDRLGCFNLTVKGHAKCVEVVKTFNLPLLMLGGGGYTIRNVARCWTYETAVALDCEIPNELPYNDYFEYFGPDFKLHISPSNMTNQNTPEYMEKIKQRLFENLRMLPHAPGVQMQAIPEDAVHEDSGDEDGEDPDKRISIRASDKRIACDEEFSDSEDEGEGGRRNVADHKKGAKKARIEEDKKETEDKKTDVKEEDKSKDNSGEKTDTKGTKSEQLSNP
Histone deacetylase 1 (Homo sapiens), sequence (Q13547 whole entry): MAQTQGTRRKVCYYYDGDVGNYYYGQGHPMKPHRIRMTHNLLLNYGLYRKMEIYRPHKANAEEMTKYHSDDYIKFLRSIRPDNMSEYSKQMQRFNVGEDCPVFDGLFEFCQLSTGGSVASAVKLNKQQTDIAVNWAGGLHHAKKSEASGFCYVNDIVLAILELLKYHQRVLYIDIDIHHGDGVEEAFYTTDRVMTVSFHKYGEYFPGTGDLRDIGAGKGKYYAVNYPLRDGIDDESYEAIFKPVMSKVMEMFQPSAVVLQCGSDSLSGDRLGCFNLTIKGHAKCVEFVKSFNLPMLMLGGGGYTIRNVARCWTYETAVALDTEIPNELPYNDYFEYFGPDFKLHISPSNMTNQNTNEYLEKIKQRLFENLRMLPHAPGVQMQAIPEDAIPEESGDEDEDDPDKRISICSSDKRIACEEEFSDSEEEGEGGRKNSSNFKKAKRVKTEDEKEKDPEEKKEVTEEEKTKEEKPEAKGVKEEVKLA
Histone deacetylase 3 (Homo sapiens), sequence (O15379 whole entry): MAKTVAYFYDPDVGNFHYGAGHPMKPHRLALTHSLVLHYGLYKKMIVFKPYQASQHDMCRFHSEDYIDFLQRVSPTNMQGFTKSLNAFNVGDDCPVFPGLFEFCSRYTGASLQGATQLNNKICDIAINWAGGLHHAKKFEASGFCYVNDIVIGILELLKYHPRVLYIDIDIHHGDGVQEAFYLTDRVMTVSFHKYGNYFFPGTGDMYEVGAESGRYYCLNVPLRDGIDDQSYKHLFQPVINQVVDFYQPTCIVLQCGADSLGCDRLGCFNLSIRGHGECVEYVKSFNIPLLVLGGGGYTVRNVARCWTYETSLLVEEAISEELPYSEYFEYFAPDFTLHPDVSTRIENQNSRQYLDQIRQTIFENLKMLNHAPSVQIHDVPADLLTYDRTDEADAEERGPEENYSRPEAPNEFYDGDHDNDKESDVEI

SMILES: CN1CCc2c(c3ccccc3n2Cc2ccc(C(=O)NO)cc2)C1 [TUBASTATIN A]
- viability at 3000 µM (U-937 [1]): 19%
- viability at 80 µM (U-937 [2]): 13%
- viability at 500 µM (U-937 [3]): 68%
- viability at 1000 µM (U-937 [4]): 38%
- viability at 250 µM (U-937 [5]): 82%
- viability at 4000 µM (U-937 [6]): 17%
- viability at 80 µM (U-937 [7]): 44%
- EC50 (U-937 [8]): 83 µM

SMILES: O=C(CC[C@@H](CCCC(=O)Nc1ccccc1)Cc1ccccc1)NO
- Activity [9]: 89%
- Activity [10]: 25%
- Activity [11]: 38%
- Activity [12]: 24%
- Activity [13]: 72%
- Activity [14]: 53%
- Activity [15]: 29%
- Activity [16]: 39%
- Activity [17]: 77%
- Activity [18]: 96%
- Activity [19]: 67%
- Activity [20]: 71%
- Activity [21]: 43%
- Activity [22]: 54%
- Activity [23]: 88%

SMILES: COc1ccc(Cn2ccc3ccc(C(=O)NO)cc32)cc1
- viability at 1250 µM (U-937 [24]): 71%
- viability at 2500 µM (U-937 [25]): 50%
- viability at 500 µM (U-937 [3]): 85%
- viability at 200 µM (U-937 [26]): 62%
- viability at 200 µM (U-937 [27]): 13%
- viability at 5000 µM (U-937 [28]): 9%
- EC50 (U-937 [8]): 210 µM
